Published values collected from several papers.
Compare with care: the assays were run in different laboratories.
Target: Interleukin-1 receptor-associated kinase 4 (IRAK4, Homo sapiens, UniProt Q9NWZ3)

| SMILES | test | setting | quantity | result |
| --- | --- | --- | --- | --- |
| Nc1ncnc2occ(-c3ccc(NC(=O)Nc4cc(C(F)(F)F)ccc4F)cc3)c12 | cell-free assay, inhibitor | 20 µM | remaining signal | 46% |
| O=C(Nc1cnn(-c2csc(C(=O)NC3COC3)c2)c1)Nc1c(F)cccc1Cl | enzyme activity, inhibitor | 5 µM | remaining activity | 97.8% |
| C=CC(=O)Nc1cc(Nc2nccc(Nc3cc(Cl)c(F)cc3C(C)(C)O)n2)c(OC)cc1N1CC[C@@H](N(C)C)C1 | enzyme activity, inhibitor | 1 µM | inhibition | 24% |
| N#CC1(c2ccccn2)CCN(Cc2cc(C(=O)N3CCCC3)c(=O)n3ccccc23)CC1 | cell-free assay, competition with immobilised ligand | 1 µM | remaining binding | 100% |
| CCN(CC)CCNC(=O)c1c(C)[nH]c(/C=C2\C(=O)Nc3ccc(F)cc32)c1C | enzyme activity, inhibitor | 10 µM | inhibition | 89% |
| COc1cc(Nc2cnc(C#N)c(O[C@H](C)CN(C)C)n2)ncc1-c1cnn(C)c1 | enzyme activity, inhibitor, radiometric | 10 µM | remaining activity | 25% |
| COc1ccc(COc2ccc(Cc3cnc(N)nc3N)cc2OC)cc1 | cell-free assay | 0.5 µM | remaining signal | 110% |
| Cc1nccc(COC(=O)N2C[C@@H]3[C@@H](CNC(=O)c4ccc5[nH]nnc5c4)[C@@H]3C2)n1 | cell-free assay, competition with immobilised ligand | 1 µM | remaining binding | 87% |
| COc1cc2ncnc(Nc3ccc(Oc4ccccc4)cc3C)c2cc1OC | enzyme activity, inhibitor | 1 µM | inhibition | 0% |
| O=C(CSc1nc2nccnc2c(=O)n1CCc1ccccc1)Nc1nccs1 | enzyme activity, inhibitor | 10 µM | inhibition | 10% |
| Cn1c(=O)n(-c2ccc(C(C)(C)C#N)cc2)c2c3cc(-c4cnc5ccccc5c4)ccc3ncc21 | enzyme activity, inhibitor | 10 µM | remaining activity | 78% |
| CSc1nc(C)c(-c2ccnc(Nc3ccc(N4CCOCC4)cc3)c2)[nH]1 | enzyme activity, inhibitor | 10 µM | inhibition | 45.8% |
| CNCc1ccccc1-c1csc([C@@H](C)Nc2nc(C)nc3cc(OC)c(OC)cc23)c1 | cell-free assay, competition with immobilised ligand | 1 µM | remaining binding | 76% |
| CC(C)(O)[C@H]1CC[C@H](Nc2ccc3ncc(-c4cccc(C(F)(F)F)c4)n3n2)CC1 | enzyme activity, inhibitor | 1 µM | remaining activity | 64.2% |
| Cc1cc(NC(=O)c2cccc3cc(-c4cccc5[nH]nc(N)c45)ccc23)ccc1F | enzyme activity, inhibitor | 0.1 µM | activity vs control | 99% |
| CC(C)(C)c1nc(-c2cccc(NS(=O)(=O)c3c(F)cccc3F)c2F)c(-c2ccnc(N)n2)s1 | enzyme activity, inhibitor, radiometric | 1 µM | remaining activity | 103% |
| CCc1ccccc1C(=O)Nc1n[nH]c2c(C)c(F)c(C3C(C#N)=C(C)N(C)C(C)=C3C#N)cc12 | cell-free assay, competition with immobilised ligand | 1 µM | remaining binding | 100% |
| COc1cc2c(Nc3ccc(Br)cc3F)ncnc2cc1OCC1CCN(C)CC1 | cell-free assay | 0.5 µM | remaining signal | 35.3% |
| C[C@@]1(Cc2ccc(C#N)cc2)C(=O)N(c2cc(Cl)cc(Cl)c2)c2ncc(C(=O)NC3(c4nc(C5CCC5)no4)CC3)n21 | cell-free assay, competition with immobilised ligand | 1 µM | remaining binding | 100% |
| CN(C)C1CCN(CC#Cc2nn(C3CCCC3)c3nc(NCc4ccccc4)ncc23)C1 (centres unmarked) | enzyme activity, inhibitor, FRET | 1 µM | inhibition | 3% |
| Cc1cnc(NC2CCOCC2)nc1-n1cnc(C(=O)NC(CN)c2cc(F)cc(Cl)c2)c1 (centres unmarked) | enzyme activity, inhibitor, radiometric | 1 µM | remaining activity | 104% |
| Cc1ccc(Nc2nccc(N(C)c3ccc4c(C)n(C)nc4c3)n2)cc1S(N)(=O)=O | enzyme activity, inhibitor | 0.5 µM | remaining activity | 98.4% |
| COc1cc(Cl)c(C(=O)N[C@@H](CN[C@H]2CC[C@@H](N)CC2)Cc2ccc(C#N)cc2)cc1-c1ccc(CN[C@H](C)c2ccc(C)cc2)o1 | enzyme activity, inhibitor | 1 µM | remaining activity | 89% |
| CC(=O)Nc1c(C(C)=O)c(=O)n(C)c2nc(-c3ccc(Cl)cc3Cl)c(-c3ccc(Cl)cc3)cc12 | cell-free assay, competition with immobilised ligand | 1 µM | remaining binding | 100% |
| Cc1ccc(C(=O)NCc2ccsc2)cc1C#Cc1cn(C(C)C)c2ncnc(N)c12 | enzyme activity, inhibitor | 1 µM | activity vs control | 88% |
| N#Cc1ccc(Nc2ccc3[nH]c(=O)[nH]c3c2)c(Cl)c1 | cell-free assay, competition with immobilised ligand | 1 µM | remaining binding | 100% |
| FC(F)(F)Oc1cccc(-c2cnc3ccc(-c4ccncc4)nn23)c1 | enzyme activity, inhibitor, radiometric | 5 µM | activity vs control | 10% |
| CNC(=O)c1cc(Oc2ccc(NC(=O)Nc3ccc(Cl)c(C(F)(F)F)c3)cc2)ccn1 | cell-free assay | 0.5 µM | remaining signal | 99.6% |
| CO[C@@H](C)c1c(Nc2ccc([C@H](N(C)C(=O)C3CCS(=O)(=O)CC3)C(F)(F)F)cc2)cnc2cc(Cl)nn12 | cell-free assay, competition with immobilised ligand | 1 µM | remaining binding | 88% |
